Measurements taken from PMC9468506 (Current Research in Food Science, 2022).
Values after ≈ are worked out from the molar mass of the structure shown. Where two headings read alike, the source gives them in different places.

What was measured:
anti-PBZ mAb = experiment: TRFMs-LFIA competitive lateral flow immunoassay with anti-PBZ mAb immunoprobe; assay type: binding, mouse; settings: for IC50: TRFMs-LFIA, coating antigen PBZ-2-BSA, optimal conditions; for CR: cross reactivity = IC50 (PBZ)/IC50 (structural analogue) x 100
Method in brief: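 Anti-analyte mAb coupled by EDC/NHS to carboxylated time-resolved fluorescent microspheres, activated in MES pH 6.0. Nitrocellulose strip has a T line of coating antigen (2 mg/mL) and a C line of goat anti-mouse IgG (0.16 mg/mL). Probe (7.5 μg/mL stock) and 100 μL standard are premixed 3 min, then the strip is dipped 3 min. The T/C fluorescence ratio gives B/B0 against log concentration. IC50 is taken at 50% B/B0, and CR = IC50 (analyte)/IC50 (analogue) × 100.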

[1] = system: anti-PBZ antibody (mAb or pAb); settings: icELISA, cited from earlier work
anti-PBZ pAb = settings: TRFIA, water and soil, ref Liu et al. (2016); cited from earlier work

Question: For `CCCCC(O)(Cn1cncn1)c1ccc(Cl)cc1Cl` (stereo not drawn) [Hexaconazole], which IC50 (anti-PBZ mAb) is on record?
Answer: Its IC50 is over 10 µg/mL.

Question: What about the CR (anti-PBZ mAb) of the same compound?
Answer: The CR was under 0.1%.

Question: What does the source list for `CC(C)(C)[C@@H](O)[C@@H](Cc1ccc(Cl)cc1)n1cncn1` [Paclobutrazol]?
Answer: CR (anti-PBZ mAb): 100%; IC50 ([1]; mAb, soil, ref Jin (2019)): 0.0116 µg/mL (≈ 0.0395 µM); IC50 ([1]; mAb, wheat, ref Cao et al. (2014)): 0.0087 µg/mL (≈ 0.0296 µM); IC50 ([1]; pAb, fruits, ref Ouyang et al. (2020)): 0.01326 µg/mL (≈ 0.0451 µM); IC50 ([1]; pAb, water and soil, ref Wang (2016)): 0.02135 µg/mL (≈ 0.0727 µM); IC50 (anti-PBZ pAb): 0.00109 µg/mL (≈ 0.00371 µM)

Question: With `CC(C)(C)C(O)(CCc1ccc(Cl)cc1)Cn1cncn1` (stereo not drawn) [Tebuconazole] as the compound, how does the IC50 (anti-PBZ mAb) read?
Answer: The IC50 was over 10 µg/mL.

Question: And the CR (anti-PBZ mAb)?
Answer: The CR was under 0.1%.

Question: Which results are given for `CC(C)(C)C(=O)C(Oc1ccc(Cl)cc1)n1cncn1` (stereo not drawn) [Triadimefon]?
Answer: IC50 (anti-PBZ mAb): 0.44371 µg/mL (≈ 1.51 µM); CR (anti-PBZ mAb): 2.10%

Question: Which IC50 (anti-PBZ mAb) does the source give for `CC(C)(C)C(O)C(Oc1ccc(Cl)cc1)n1cncn1` (stereo not drawn) [Triadimenol] here?
Answer: The IC50 was 0.92421 µg/mL (≈ 3.12 µM).

Question: And the CR (anti-PBZ mAb)?
Answer: Its CR is 1.01%.

Question: With `CC(C)(C)C(O)/C(=C\c1ccc(Cl)cc1)n1cncn1` (stereo not drawn) [Uniconazole] as the compound, how does the IC50 (anti-PBZ mAb) read?
Answer: The IC50 was 3.81516 µg/mL (≈ 13.1 µM).

Question: What about the CR (anti-PBZ mAb) of the same compound?
Answer: The CR was 0.25%.

Question: What does the source list for Diniconazole?
Answer: IC50 (anti-PBZ mAb): >10 µg/mL; CR (anti-PBZ mAb): <0.1%
